These results are taken from ChEMBL document CHEMBL4138171, “Design, synthesis and biological evaluation of novel aryldiketo acids with enhanced antibacterial activity against multidrug resistant bacterial strains” (Eur J Med Chem, 2018).

Holding throughout (format): functional
In test [1] the test system is Staphylococcus aureus. Description: Antibacterial activity against tetracycline/methicillin-resistant Staphylococcus aureus XU212 after 16 hrs by microdilution method. The note with it: XU212, 16 h. An outline of the steps: (§1)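 Broth microdilution in cation-adjusted Mueller-Hinton broth (20 mg/l Ca2+, 10 mg/L Mg2+), inoculum 5×10^5 CFU/mL. Compounds in DMSO, solvent under 1% in well, tested over 0.12-128 µg/ml. […] Each determined at least twice; values converted to µmol/L.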
Background: Broth dilution looks for growth in wells or tubes with falling amounts of substance.

Test [2] concerns Staphylococcus aureus. Briefly: Antibacterial activity against erythromycin-resistant Staphylococcus aureus RN4220 after 16 hrs by microdilution method. As to conditions: RN4220, 16 h. A digest of the protocol: as §1
The test system of test [3] is Staphylococcus aureus. Description: Antibacterial activity against Staphylococcus aureus EMRSA-15 after 16 hrs by microdilution method. As to conditions: EMRSA-15, 16 h. An outline of the steps:
(§2)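 Broth microdilution in cation-adjusted Mueller-Hinton broth (20 mg/l Ca2+, 10 mg/L Mg2+), inoculum 5×10^5 CFU/mL. Compounds from DMSO stocks, final DMSO <1%, tested over 0.12–128 µg/ml. Incubated 37 °C and read visually after 16 h. MIC is the lowest concentration with no visible growth, determined at least twice and converted to µmol/L.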

Test [4] deals with Staphylococcus aureus. Description: Antibacterial activity against Norfloxacin-resistant Staphylococcus aureus 1199B over-expressing NorA after 16 hrs by microdilution method. A digest of the protocol:
as §1

The subject of another test is Escherichia coli. Description: Antibacterial activity against Escherichia coli NCTC 12241 after 16 hrs by microdilution method. As to conditions: NCTC 12241, 16 h. An outline of the steps: as §2
Test [5] concerns Staphylococcus aureus. Description: Antibacterial activity against methicillin-sensitive Staphylococcus aureus NCTC 12981 after 16 hrs by microdilution method. The note with it: NCTC 12981, 16 h. A digest of the protocol:
as §2

The test system of another test is Enterococcus faecalis. Description: Antibacterial activity against Enterococcus faecalis NCTC 12697 after 16 hrs by microdilution method. The note with it: NCTC 12697, 16 h. An outline of the steps: as §2
The next test has as its system Bacillus subtilis. Description: Antibacterial activity against Bacillus subtilis NCTC 10400 after 16 hrs by microdilution method. As to conditions: NCTC 10400, 16 h. A digest of the protocol:
as §2

The subject of test [6] is Staphylococcus aureus. Description: Antibacterial activity against methicillin-resistant Staphylococcus aureus NCTC 13373 after 16 hrs by microdilution method. The note with it: NCTC 13373, 16 h. An outline of the steps:
as §1

Bounds are passed on as bounds.

Broadly, the MIC is the smallest concentration in the dilution series that meets the test's criterion for growth inhibition. Read a low MIC as inhibition by little substance.

Turning to `O=C(O)/C(O)=C/C(=O)c1ccc(-c2ccccc2)cc1`, the MIC against Staphylococcus aureus [1] was greater than 128 µg/mL; in the test with Staphylococcus aureus [2], greater than 128 µg/mL; against Staphylococcus aureus [3] it was greater than 128 µg/mL; against Staphylococcus aureus [4], 477 µM; in the test with Escherichia coli it was greater than 128 µg/mL.
Take `Cc1ccccc1C(=O)/C=C(\O)C(=O)O`: the MIC in the test with Staphylococcus aureus [5], against Staphylococcus aureus [1], with Staphylococcus aureus [2], in the test on Enterococcus faecalis, against Staphylococcus aureus [3] and against Bacillus subtilis was greater than 128 µg/mL each time. Further, the MIC against Staphylococcus aureus [4], in the test with Escherichia coli and with Staphylococcus aureus [6] was greater than 128 µg/mL throughout.
For `CC(C)(C)c1ccc(C(=O)/C=C(\O)C(=O)O)cc1`, the MIC with Staphylococcus aureus [1] is greater than 128 µg/mL; with Staphylococcus aureus [2], greater than 128 µg/mL; against Staphylococcus aureus [3] it was greater than 128 µg/mL; with Staphylococcus aureus [4], 1030 µM; against Escherichia coli it was greater than 128 µg/mL.
Consider `O=C(O)/C(O)=C/C(=O)c1ccc(N2CCCC2)cc1`, for which the MIC against Staphylococcus aureus [5], in the test on Staphylococcus aureus [1], against Staphylococcus aureus [2], in the test with Enterococcus faecalis, with Staphylococcus aureus [3] and in the test with Bacillus subtilis was greater than 128 µg/mL in each case. Also, the MIC against Staphylococcus aureus [4], in the test on Escherichia coli and against Staphylococcus aureus [6] was greater than 128 µg/mL throughout.
Take `O=C(O)/C(O)=C/C(=O)c1ccc2c(c1)CCCC2`: the MIC is greater than 128 µg/mL against Staphylococcus aureus [5]; greater than 128 µg/mL against Staphylococcus aureus [1]; greater than 128 µg/mL against Staphylococcus aureus [2]; 260 µM against Enterococcus faecalis; 520 µM against Staphylococcus aureus [3]; greater than 128 µg/mL in the test on Bacillus subtilis. Further, the MIC with Staphylococcus aureus [4] is 520 µM; in the test with Escherichia coli it was greater than 128 µg/mL; against Staphylococcus aureus [6] it was greater than 128 µg/mL.
For `CC(C)c1ccc(C(C)C)c(C(=O)/C=C(\O)C(=O)O)c1`, the MIC is 464 µM in the test on Staphylococcus aureus [1]; 464 µM against Staphylococcus aureus [2]; 232 µM in the test with Staphylococcus aureus [3]; 232 µM in the test on Staphylococcus aureus [4]; greater than 128 µg/mL against Escherichia coli.
With `O=C(O)/C(O)=C/C(=O)c1ccc(-n2ccnc2)cc1`, the MIC in the test on Staphylococcus aureus [5] is greater than 128 µg/mL; against Staphylococcus aureus [1], 496 µM; against Staphylococcus aureus [2], greater than 128 µg/mL; with Enterococcus faecalis, 496 µM; against Staphylococcus aureus [3], greater than 128 µg/mL; in the test with Bacillus subtilis, 496 µM. The results for the MIC in the test on Staphylococcus aureus [4], against Escherichia coli and against Staphylococcus aureus [6] were 124 µM, greater than 128 µg/mL and 248 µM, respectively.
As for `Cc1cccc(C(=O)/C=C(\O)C(=O)O)c1`, the MIC in the test on Staphylococcus aureus [5], against Staphylococcus aureus [1], against Staphylococcus aureus [2], against Enterococcus faecalis, against Staphylococcus aureus [3] and in the test with Bacillus subtilis was greater than 128 µg/mL throughout. The MIC in the test with Staphylococcus aureus [4], in the test with Escherichia coli and with Staphylococcus aureus [6] was greater than 128 µg/mL in each case.
For `Cc1cc(C)c(C(=O)/C=C(\O)C(=O)O)cc1C`, the MIC with Staphylococcus aureus [5], against Staphylococcus aureus [1], in the test on Staphylococcus aureus [2], against Enterococcus faecalis, with Staphylococcus aureus [3] and against Bacillus subtilis was greater than 128 µg/mL throughout. Besides, the MIC with Staphylococcus aureus [4], in the test with Escherichia coli and in the test with Staphylococcus aureus [6] was greater than 128 µg/mL throughout.
In the case of `CC(C)c1cc(C(C)C)c(C(=O)CCC(=O)O)c(C(C)C)c1`, the MIC with Staphylococcus aureus [5], with Staphylococcus aureus [1], in the test on Staphylococcus aureus [2], in the test on Staphylococcus aureus [3], in the test on Staphylococcus aureus [4] and with Escherichia coli was greater than 128 µg/mL throughout. This molecule also showed an MIC against Staphylococcus aureus [6] greater than 128 µg/mL.
As to `Cc1ccc(C(=O)/C=C(\O)C(=O)O)c(C)c1`, the MIC with Staphylococcus aureus [5], against Staphylococcus aureus [1], with Staphylococcus aureus [2], against Enterococcus faecalis, in the test with Staphylococcus aureus [3] and against Bacillus subtilis was greater than 128 µg/mL in each case. In addition, the MIC against Staphylococcus aureus [4], in the test on Escherichia coli and in the test on Staphylococcus aureus [6] was greater than 128 µg/mL in each case.
As to `O=C(O)/C(O)=C/C(=O)c1cccc(C(F)(F)F)c1`, the MIC against Staphylococcus aureus [5], with Staphylococcus aureus [1], in the test with Staphylococcus aureus [2], in the test with Enterococcus faecalis, against Staphylococcus aureus [3] and against Bacillus subtilis was greater than 128 µg/mL each time. Besides, the MIC against Staphylococcus aureus [4], against Escherichia coli and against Staphylococcus aureus [6] was greater than 128 µg/mL throughout.
As to `COc1ccccc1C(=O)/C=C(\O)C(=O)O`, the MIC against Staphylococcus aureus [5], against Staphylococcus aureus [1], in the test on Staphylococcus aureus [2], against Enterococcus faecalis, with Staphylococcus aureus [3] and against Bacillus subtilis was greater than 128 µg/mL in each case. For the same molecule, the MIC in the test on Staphylococcus aureus [4], with Escherichia coli and in the test with Staphylococcus aureus [6] was greater than 128 µg/mL throughout.
As for `CC(=O)c1cc(C2CCCCC2)ccc1C1CCCCC1`, the MIC is 450 µM against Staphylococcus aureus [5]; 225 µM against Staphylococcus aureus [1]; 225 µM in the test on Staphylococcus aureus [2]; 225 µM against Staphylococcus aureus [3]; 450 µM against Staphylococcus aureus [4]; greater than 128 µg/mL against Escherichia coli. Further, inhibition of growth in the test with Staphylococcus aureus [6] (MIC) required 450 µM.
As to `O=C(O)CCC(=O)c1cc(C2CCCCC2)ccc1C1CCCCC1`, the MIC against Staphylococcus aureus [5] is 94 µM; against Staphylococcus aureus [1], 47 µM; with Staphylococcus aureus [2] it was 47 µM; against Staphylococcus aureus [3], 94 µM; against Staphylococcus aureus [4], 47 µM; in the test with Escherichia coli, greater than 128 µg/mL. This molecule displayed an MIC against Staphylococcus aureus [6] of 94 µM.
On to `CC(C)c1ccc(C(=O)/C=C(\O)C(=O)O)c(C(C)C)c1`, for which the MIC with Staphylococcus aureus [1] was 464 µM; with Staphylococcus aureus [2] it was 232 µM; with Staphylococcus aureus [3] it was 232 µM; with Staphylococcus aureus [4] it was 232 µM; in the test on Escherichia coli, greater than 128 µg/mL.
`O=C(O)/C(O)=C/C(=O)c1ccc(N2CCOCC2)cc1`: the MIC in the test on Staphylococcus aureus [5], against Staphylococcus aureus [1], with Staphylococcus aureus [2], in the test with Enterococcus faecalis, in the test with Staphylococcus aureus [3] and against Bacillus subtilis was greater than 128 µg/mL throughout. The MIC in the test with Staphylococcus aureus [4], in the test with Escherichia coli and in the test with Staphylococcus aureus [6] was greater than 128 µg/mL each time.
On to `COc1cc(C)c(C(=O)/C=C(\O)C(=O)O)cc1C`, for which the MIC in the test with Staphylococcus aureus [5], with Staphylococcus aureus [1], against Staphylococcus aureus [2], against Enterococcus faecalis, in the test with Staphylococcus aureus [3] and with Bacillus subtilis was greater than 128 µg/mL each time. Moreover, the MIC against Staphylococcus aureus [4], against Escherichia coli and in the test on Staphylococcus aureus [6] was greater than 128 µg/mL each time.
In the case of `Cc1cc(C)c(C)c(C(=O)/C=C(\O)C(=O)O)c1C`, the MIC is greater than 128 µg/mL in the test on Staphylococcus aureus [5]; greater than 128 µg/mL in the test with Staphylococcus aureus [1]; greater than 128 µg/mL against Staphylococcus aureus [2]; 516 µM against Enterococcus faecalis; greater than 128 µg/mL with Staphylococcus aureus [3]; greater than 128 µg/mL in the test on Bacillus subtilis. The MIC in the test on Staphylococcus aureus [4], in the test with Escherichia coli and in the test with Staphylococcus aureus [6] was greater than 128 µg/mL each time.
As to `CCCCc1ccc(C(=O)/C=C(\O)C(=O)O)cc1`, the MIC was 258 µM in the test with Staphylococcus aureus [5]; 258 µM with Staphylococcus aureus [1]; 258 µM in the test on Staphylococcus aureus [2]; 129 µM in the test on Enterococcus faecalis; 258 µM against Staphylococcus aureus [3]; greater than 128 µg/mL against Bacillus subtilis. Also, the MIC in the test with Staphylococcus aureus [4] was 258 µM; with Escherichia coli, greater than 128 µg/mL; with Staphylococcus aureus [6], 258 µM.
For `O=C(O)/C(O)=C/C(=O)c1ccccc1`, the MIC against Staphylococcus aureus [4] is greater than 2660 µM; against Escherichia coli it was greater than 128 µg/mL.
For `COc1cccc(C(=O)/C=C(\O)C(=O)O)c1`, the MIC with Staphylococcus aureus [5], in the test with Staphylococcus aureus [1], against Staphylococcus aureus [2], with Enterococcus faecalis, with Staphylococcus aureus [3] and in the test with Bacillus subtilis was greater than 128 µg/mL throughout. Also, the MIC with Staphylococcus aureus [4], in the test on Escherichia coli and with Staphylococcus aureus [6] was greater than 128 µg/mL each time.
Consider `O=C(O)/C(O)=C/C(=O)c1cccc(Br)c1`, for which the MIC against Staphylococcus aureus [5], in the test on Staphylococcus aureus [1], in the test with Staphylococcus aureus [2], against Enterococcus faecalis, in the test with Staphylococcus aureus [3] and in the test with Bacillus subtilis was greater than 128 µg/mL each time. In addition, the MIC against Staphylococcus aureus [4], with Escherichia coli and in the test on Staphylococcus aureus [6] was greater than 128 µg/mL in each case.
Take `O=C(O)c1cn(C2CC2)c2cc(N3CCNCC3)c(F)cc2c1=O` [CIPROFLOXACIN]: the MIC is 0.76 µM against Staphylococcus aureus [2] and 1.5 µM against Enterococcus faecalis.
Take `O=C(O)CCC(=O)c1ccc(-c2ccccc2)cc1` [FENBUFEN]: the minimum inhibitory concentration (MIC) in the test on Staphylococcus aureus [5], against Staphylococcus aureus [1], against Staphylococcus aureus [2], in the test with Staphylococcus aureus [3], in the test with Staphylococcus aureus [4] and against Escherichia coli was greater than 128 µg/mL each time. Besides, the MIC in the test on Staphylococcus aureus [6] was greater than 128 µg/mL.
Consider `C[C@H]1COc2c(N3CCN(C)CC3)c(F)cc3c(=O)c(C(=O)O)cn1c23` [LEVOFLOXACIN], for which the MIC against Staphylococcus aureus [2] came out at 0.69 µM; against Enterococcus faecalis it was 1.4 µM; in the test on Staphylococcus aureus [4], 5.53 µM.
For the molecule `COc1c(N2C[C@@H]3CCCN[C@@H]3C2)c(F)cc2c(=O)c(C(=O)O)cn(C3CC3)c12` [MOXIFLOXACIN], the MIC turned out to be 0.31 µM against Staphylococcus aureus [2] and 0.62 µM with Staphylococcus aureus [4].
Consider `CCn1cc(C(=O)O)c(=O)c2cc(F)c(N3CCNCC3)cc21` [NORFLOXACIN], for which the MIC is greater than 128 µg/mL in the test with Staphylococcus aureus [1]; greater than 128 µg/mL against Staphylococcus aureus [2]; 6.3 µM with Enterococcus faecalis; 3.3 µM in the test on Staphylococcus aureus [3]; 106 µM with Staphylococcus aureus [4].
